Bioassay records deposited in PubChem by Johns Hopkins Ion Channel Center.
RGS4 pot: RGS4 potentiation or activation | HEK293 M3R/inducible RGS4, carbachol calcium flux Fluo4; hits give low values | 310,000 tested, 0.92% active | B-score at 10 µM | AID 463111;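 active = B-score of the integrated calcium signal more than 4 SD below the library mean, with starting fluorescence not abnormally high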;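 also: negative B-score means reduced calcium response which marks RGS4 activation or potentiation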
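Reagent: ECmax carbachol challenge; Test system: M3R-expressing HEK293 line, RGS4 induced by doxycycline; Schedule: overnight RGS4 induction, 30 min dye load 37 °C, 20 min compound RT; Detection: calcium dye Fluo4 fluorescence; Read-out: Agonist-evoked peak-minus-minimum fluorescence over baseline, integrated ratio, B score.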
MrgX1 ag: human MrgX1 receptor agonism, primary screen | Q96LB2 | MrgX1-HEK293 cells, Fluo-4 calcium fluorescence, agonist mode; hits give high values | B-score at 10 µM | 310,000 tested, 0.44% active | AID 588627;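 active = calcium response B-score plate-corrected fluorescence ratio at least 3 library SD, with starting fluorescence B-score inside 5 SD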
Target sequence (Q96LB2 whole entry, looked up): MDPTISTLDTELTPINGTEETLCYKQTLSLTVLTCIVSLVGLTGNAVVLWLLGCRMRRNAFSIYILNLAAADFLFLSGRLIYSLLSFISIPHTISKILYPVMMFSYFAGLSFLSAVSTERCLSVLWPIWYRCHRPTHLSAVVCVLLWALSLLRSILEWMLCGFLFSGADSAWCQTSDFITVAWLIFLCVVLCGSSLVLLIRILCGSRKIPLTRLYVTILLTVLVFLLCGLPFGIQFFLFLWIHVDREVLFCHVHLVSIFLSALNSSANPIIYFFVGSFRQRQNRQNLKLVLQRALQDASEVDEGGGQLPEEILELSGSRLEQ
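Test system: Stable human MrgX1 HEK293 cell line | Schedule: Overnight plating before 1 h dye loading | Read-out basis: Baseline-normalised fluorescence change ratio, B-scored | Detection: Kinetic calcium dye fluorescence, Fluo-4 NW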
MrgX1 antag: antagonists of human MrgX1 receptor; Q96LB2; MRGX1-HEK293 calcium flux, Fluo-4, BAM8-22 antagonism; hits give low values; B-score at 10 µM; 310,000 tested, 1.3% active; AID 588676;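 active = calcium-response B-score plate-corrected more than 3 library SD below zero, starting fluorescence within 5 deviations, no agonist response on first addition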;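 also: peak minus trough fluorescence over baseline after final BAM8-22 challenge near maximal dose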
MrgX1 allo act: human MrgX1 positive allosteric modulation, primary screen; MrgX1-HEK293, Fluo-4 calcium flux, FDSS; hits give high values; Q96LB2; B-score at 10 µM; AID 588675; 310,000 tested, 0.63% active;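 active = plate-corrected calcium response at least 3 library SD above typical, normal starting fluorescence, not activating the receptor alone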;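 also: compound read alongside a low EC10 to EC30 dose of BAM8-22 agonist; peak minus trough fluorescence over baseline measured at the second addition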
RGS4 inh: human RGS4 inhibition; P49798; HEK293 M3R/RGS4 inducible, Fluo-4 calcium flux; hits give high values; triggered by carbachol at its EC20; B-score at 10 µM; 310,000 tested, 0.45% active;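 active = B-score, a plate-corrected calcium signal, over three deviations above library mean, with baseline fluorescence within five deviations of library mean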;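 also: RGS4 expression induced by doxycycline in cells with stable M3 receptor; B-score is computed from the integrated fluorescence ratio over baseline after carbachol; higher B-score means a larger calcium signal and so more RGS4 inhibition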
Target sequence (P49798 whole entry, looked up): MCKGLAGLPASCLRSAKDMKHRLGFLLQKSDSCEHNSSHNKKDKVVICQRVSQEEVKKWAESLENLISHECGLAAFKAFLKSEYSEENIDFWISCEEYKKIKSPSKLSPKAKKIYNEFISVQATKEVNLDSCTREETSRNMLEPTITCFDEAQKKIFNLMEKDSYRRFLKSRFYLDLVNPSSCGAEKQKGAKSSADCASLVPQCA
RGS4 activ val: confirmation of RGS4 activators. shares compounds with RGS4 pot. HEK293 M3R/RGS4 inducible, carbachol calcium flux Fluo4. inhibition, % at 10 µM. 1,100 tested, 89% active. AID 602282;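 active = inhibition above 3 SD of the buffer control wells, cut at about 41% in these data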;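 also: signal is the integrated peak-minus-minimum Fluo4 fluorescence over baseline ratio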
RGS4 act ctr: counter-screen for RGS4 activators: effect in non-induced cells; shares compounds with RGS4 pot; HEK293 M3R non-induced RGS4, Fluo4 calcium flux; after carbachol challenge at its EC90; inhibition, % at 10 µM; 1,100 tested, 82% active;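 active = inhibition exceeding 3 SD of buffer-only control wells, cut at about 26% in these data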;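 also: percent drop in integrated peak-minus-baseline over baseline Fluo4 ratio after carbachol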
* hit, by the source's call; i = inactive; / = no result given. Hits are enriched below; roughly 3.5% of the tested compounds scored in any of these assays.

SMILES	RGS4 pot	MrgX1 ag	MrgX1 antag	MrgX1 allo act	RGS4 inh	RGS4 activ val	RGS4 act ctr
O=C1CCCN1CCCNC(=S)Nc1ccccc1	i	i	i	i	i	/	/
O=C(c1ccc(S(=O)(=O)N2CCCC2)cc1)N1CCCCC1	i	i	i	i	i	/	/
O=C(CN1CCOCC1)Nc1ccc([N+](=O)[O-])cc1	i	i	i	i	i	/	/
Cc1ccc(C2=CC(c3ccccc3)n3ncnc3N2)cc1 (stereo not drawn)	i	i	i	i	i	/	/
Cc1ccc(-c2csc(NC(=O)c3ccc(C)o3)n2)cc1	i	i	i	i	i	/	/
Cc1cc(C)c2[nH]c(C)c(CN3CCCCCC3)c(=O)c2c1	-11*	i	i	i	i	42*	84*
CCOc1ccc(CCNC(=O)c2ccc3ccccc3n2)cc1OCC	i	i	i	i	i	/	/
OCC1(Cc2ccccc2)CCN(Cc2ccc(-c3ccco3)cc2)CC1	-10*	i	i	i	i	90*	52*
O=C(NCCN1CCOCC1)C1CC(=O)N(c2ccc(Cl)cc2)C1 (stereo not drawn)	i	i	i	i	i	/	/
CCOC(=O)c1c(NC(=O)CSc2nnnn2-c2ccc3c(c2)OCCO3)sc(C)c1C	-9.5*	i	i	i	i	84*	32*
Cn1ncc(Br)c1C(=O)NC1CCCCCCC1	i	/	/	/	i	/	/
O=C(Nc1ccc(N2CCN(C(=O)c3ccco3)CC2)c(Cl)c1)c1cc2ccccc2o1	-8.7*	i	i	i	i	93*	64*
COc1ccc(NC(=O)CN(C)C(=O)c2ccc(-c3cccc(C(F)(F)F)c3)o2)cc1	i	i	i	i	i	/	/
O=C(NC(=S)Nc1ccccc1N1CCN(C(=O)c2ccccc2)CC1)c1ccccc1F	-8*	i	i	i	i	68*	0
CCCOc1ccc(C(O)(CCC)CCN2CCCCC2)cc1 (stereo not drawn)	-8.3*	i	i	i	i	88*	36*
Cn1ccnc1C1CCCCN1Cc1nc(-c2ccc3c(c2)OCO3)no1 (stereo not drawn)	-7.8*	i	i	i	i	86*	62*
S=C(NCCSCc1ccc(Cl)c(Cl)c1)Nc1ccccc1	-8.3*	i	i	i	i	90*	71*
Cc1ccccc1-c1nn2c(-c3ccccc3)nnc2s1	-7.7*	i	i	i	i	0	0
COc1cccc(OC)c1NC(=O)C1CCCN1C(=O)Nc1cccc(Cl)c1 (stereo not drawn)	i	i	i	i	i	/	/
Cn1cc(CNCc2ccc(-n3cccn3)cc2)c(-c2ccccc2F)n1	i	i	i	i	i	/	/
CC(NC(=O)c1cccs1)c1ccc(Br)cc1 (stereo not drawn)	i	i	i	i	i	/	/
Cc1ccc(-c2nc(CS(=O)(=O)CC(=O)NC3CCCCCC3)c(C)o2)cc1	i	i	i	i	i	/	/
CCOC(=O)C1(CCOC)CCN(C/C=C/c2ccccc2OC)CC1	i	i	i	i	i	/	/
Cc1cccc(NC(=O)C(=O)C2C(=O)Nc3ccccc32)c1 (stereo not drawn)	i	i	i	i	i	/	/
Cc1ccc(-c2csc(=Nc3cccnc3)n2CCCn2ccnc2)cc1C	-8.8*	i	i	i	i	92*	93*
SMILES	RGS4 pot	MrgX1 ag	MrgX1 antag	MrgX1 allo act	RGS4 inh	RGS4 activ val	RGS4 act ctr
CC(C)c1ccc(/C=C/C(=O)Nc2ccc(CN3CCOCC3)cc2)cc1	-8.2*	i	i	i	i	/	/
CN(CC(=O)Nc1ccc(C#N)cc1)Cc1ccc(Cl)c(Cl)c1	-8.7*	i	i	i	i	92*	95*
Cn1c(SCCN2CCCC2)nnc1C1CCN(S(=O)(=O)c2ccc(F)cc2)CC1	-7.8*	i	i	i	i	50*	0
COc1ccc(C(=O)Nc2ccccc2N2CCN(C(=O)c3ccccc3)CC2)cc1Br	-9.4*	i	i	i	i	64*	26*
O=c1cc(N2CCCCC2)c(-c2ccccc2)nn1Cc1ccccc1Cl	-7.1*	i	i	i	i	/	/
CCOc1ccc(OCc2ccc(C(=O)N3CCCC3)o2)cc1	i	i	i	i	i	/	/
CCCCc1cc(O)c(CCCC)c(O)c1	-8*	i	-11*	i	i	92*	88*
COc1ccc(N2CCN(c3ncnc4scc(-c5ccc(C)cc5)c34)CC2)cc1	-7.9*	i	i	i	i	0	0
Cc1nn(-c2ccccc2)c(C)c1NC(=O)COC(=O)c1cccc(OC(F)F)c1	-8.4*	i	i	i	i	0	0
CCCCNc1c(N)n(CCC)c(=O)[nH]c1=O	i	i	i	i	i	/	/
O=C1CC2(CCN(S(=O)(=O)c3ccccc3F)CC2)Oc2ccccc21	i	i	i	i	i	/	/
C/C(=C\C=C(C#N)C#N)c1cc(C#N)c(N)o1	-8.3*	/	/	/	i	62*	57*
N#Cc1c(N2CCN(C(=O)c3ccco3)CC2)nc(-c2ccccc2)c2c1CCCC2	-8.2*	i	i	i	i	91*	48*
O=C1Nc2ccc(Br)cc2C1=C1CCCCC1	-8.7*	i	i	i	i	36*	0
COCCOC(=O)c1c(C)oc2ccc(OC(=O)c3ccc4c(c3)OCO4)cc12	-8.4*	i	i	i	i	90*	59*
CCSc1nc2c(c(=O)[nH]1)C(c1ccncc1)C(C(=O)OC(C)C)=C(C)N2 (stereo not drawn)	i	i	i	i	i	/	/
N=C1c2ccccc2CN1c1ccc(S(=O)(=O)N2CCCCC2)cc1	-8.8*	i	i	i	i	75*	36*
CC(C)(C)c1csc(NC(=O)c2cccs2)n1	-8.2*	i	i	i	i	0	0
